Results as given in ChEMBL document CHEMBL1781999, “Lead optimization of aryl and aralkyl amine-based triazolopyrimidine inhibitors of Plasmodium falciparum dihydroorotate dehydrogenase with antimalarial activity in mice” (J Med Chem, 2011).
Values after ≈ are worked out from the molar mass of the structure shown.

Assays:
[1] = Antimalarial activity against Plasmodium berghei ANKA NK65 infected in po dosed Swiss Webster mouse assessed as reduction of parasitemia level administered qd for 4 days measured 24 hrs after last dose by light microscopic analysis; type: functional
[2] = target: T1, Dihydroorotate dehydrogenase (Plasmodium falciparum, UniProt Q54A96); assay: Inhibition of His6-tagged recombinant Plasmodium falciparum dihydroorotate dehydrogenase expressed in Escherichia coli using L-dihydroorotate as substrate after 5 to 10 mins by DCIP dye-based assay
T1 sequence (Q54A96 whole entry): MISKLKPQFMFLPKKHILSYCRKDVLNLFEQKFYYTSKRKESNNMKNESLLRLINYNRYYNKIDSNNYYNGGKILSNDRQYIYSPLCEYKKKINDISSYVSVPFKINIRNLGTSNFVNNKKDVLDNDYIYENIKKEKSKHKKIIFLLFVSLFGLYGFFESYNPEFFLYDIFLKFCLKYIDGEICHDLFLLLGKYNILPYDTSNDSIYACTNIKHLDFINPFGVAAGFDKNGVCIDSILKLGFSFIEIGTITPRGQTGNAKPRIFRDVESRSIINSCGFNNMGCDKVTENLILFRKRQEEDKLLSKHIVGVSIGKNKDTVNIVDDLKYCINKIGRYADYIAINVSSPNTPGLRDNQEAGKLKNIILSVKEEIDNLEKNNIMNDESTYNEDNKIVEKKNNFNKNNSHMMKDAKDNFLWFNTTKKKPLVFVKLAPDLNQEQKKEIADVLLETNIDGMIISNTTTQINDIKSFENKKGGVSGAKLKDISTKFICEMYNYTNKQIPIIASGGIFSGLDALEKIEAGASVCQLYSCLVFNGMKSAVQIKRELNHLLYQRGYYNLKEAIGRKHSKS

[3] = tested on: Mus musculus; assay: Cmax in Swiss mouse at 20 mg/kg, po measured after 24 hrs by LC-MS analysis; type: ADME, organism-based; set-up: dose 20 mg/kg, route oral; settings: in vivo
Method in brief: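 Non-fasted male Swiss outbred mice given a single oral gavage dose in 0.5% w/v sodium carboxymethylcellulose, 0.5% v/v benzyl alcohol, 0.4% v/v Tween 80. One mouse per time point, cardiac blood under isoflurane, sampling to 24 h. Plasma stabilized, acetonitrile-precipitated, quantified by LC-MS against blank-plasma standards; Cmax read from concentration-time profile.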

[4] = Inhibition of His6-tagged recombinant Plasmodium berghei dihydroorotate dehydrogenase expressed in Escherichia coli using L-dihydroorotate as substrate after 10 to 15 mins by DCIP dye-based assay; settings: in the assay text read “5 to 10 mins” for “10 to 15 mins”
Method in brief: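 Truncated soluble enzyme lacking the N-terminal membrane domain. Final concentrations: 0.2 mM L-dihydroorotate, 0.02 mM CoQD, 0.12 mM DCIP. Reaction started with 10 nM enzyme and read at 600 nm for 5–10 min at 20 °C. Inhibitor 0.01–100 μM in 3-fold steps, in triplicate. IC50 from a three-parameter fit of vi/vo from initial rates.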

[5] = Partition coefficient, log D of the compound at pH 7.4 by UV-HPLC analysis; settings: octanol/water
[6] = tested on: Plasmodium falciparum; assay: Antimalarial activity against Plasmodium falciparum 3D7 infected in human A positive erythrocytes by [3H]hypoxanthine uptake assay in presence of serum in medium; type: functional, organism-based
Method in brief: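 Growth read by [3H]-hypoxanthine uptake. Each concentration run in quadruplicate and fitted to a four-parameter variable-slope log[I]-response model for 50% growth inhibition.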

[7] = (§1) Plasma protein binding in human by albumin chromatographic method; type: ADME, cell-free; settings: read-out: PPB (converted)
[8] = tested on: Liver microsomes; assay: (§2) Intrinsic clearance in human liver microsome assessed per mg of protein at 1 uM after 60 mins by LC-MS analysis; type: ADME; settings: microsomes, 1 h, 1 µM
Method in brief: (§3)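 Microsomal stability. Compound at 1 μM with liver microsomes (0.4 mg/mL protein) in 0.1 M phosphate pH 7.4 at 37 °C. Started with an NADPH-regenerating system plus MgCl2; controls lacked NADPH. Quenched with cold acetonitrile at time points up to 60 min. Parent loss measured by LC-MS and fitted to exponential decay to give CLint.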

[9] = tested on: Liver; assay: Intrinsic clearance in mouse liver microsome assessed per mg of protein at 1 uM after 60 mins by LC-MS analysis; type: ADME; settings: microsomes, 1 h; method in brief: as §3
[10] = tested on: Mus musculus; assay: Toxicity in Swiss mouse assessed as adverse effect at 20 mg/kg, po measured after 24 hrs; type: organism-based; set-up: dose 20 mg/kg, route oral; settings: in vivo
[11] = Aqueous solubility of the compound in phosphate buffer at pH 6.5; type: physicochemical
Method in brief: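 Non-equilibrium solubility. Concentrated DMSO stocks were diluted into pH 6.5 phosphate buffer (final DMSO 1% v/v) and precipitation was monitored by nephelometry. Solubility is given as the concentration range just before a turbidity signal rose above background.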

[12] = Inhibition of His6-tagged recombinant Plasmodium berghei dihydroorotate dehydrogenase expressed in Escherichia coli using L-dihydroorotate as substrate after 5 to 10 mins by DCIP dye-based assay
[13] = target: Dihydroorotate dehydrogenase (quinone), mitochondrial (Homo sapiens, UniProt Q02127); assay: Inhibition of His6-tagged recombinant human dihydroorotate dehydrogenase expressed in Escherichia coli using L-dihydroorotate as substrate after 5 to 10 mins by DCIP dye-based assay
[14] = tested on: Plasma; assay: as §1; type: ADME, cell-free
[15] = tested on: Mus musculus; assay: Time duration above 1 uM plasma concentration in Swiss mouse at 20 mg/kg, po; type: ADME, organism-based; set-up: dose 20 mg/kg, route oral; settings: in vivo
Method in brief: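 Non-fasted male Swiss outbred mice given a single gavage dose in suspension (0.5% Na-CMC, 0.5% benzyl alcohol, 0.4% Tween 80). One mouse per time point; blood taken by cardiac puncture under isoflurane into stabilizer over 24 h. Plasma measured by LC-MS; time above 1 μM read directly from the concentration-time profile.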

[16] = Antimalarial activity against Plasmodium berghei ANKA NK65 infected in Swiss Webster mouse assessed as reduction of parasitemia level at 2 mg/kg, po qd administered for 4 days measured 24 hrs after last dose by light microscopic analysis; type: functional; set-up: scale not given: the % may be the effect or the level left
Method in brief: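 Female Swiss Webster mice, 8-10 weeks old (20-22 g), infected intraperitoneally with 2 × 10^7 P. berghei NK65 ANKA-infected erythrocytes. Oral doses in CMC vehicle (200 μL), first given 3 h post-infection, then at 24, 48 and 72 h. Parasitemia followed daily from 24 h by light microscopy at 1000× oil immersion, counting ≥10 fields of >100 erythrocytes. Mice losing ≥20% body weight were euthanized.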

[17] = as §2; type: ADME, microsomes; settings: liver microsomes; method in brief: as §3
[18] = phosphate buffer, read-out: solubility

Sequence of Dihydroorotate dehydrogenase (quinone), mitochondrial (Q02127 whole entry): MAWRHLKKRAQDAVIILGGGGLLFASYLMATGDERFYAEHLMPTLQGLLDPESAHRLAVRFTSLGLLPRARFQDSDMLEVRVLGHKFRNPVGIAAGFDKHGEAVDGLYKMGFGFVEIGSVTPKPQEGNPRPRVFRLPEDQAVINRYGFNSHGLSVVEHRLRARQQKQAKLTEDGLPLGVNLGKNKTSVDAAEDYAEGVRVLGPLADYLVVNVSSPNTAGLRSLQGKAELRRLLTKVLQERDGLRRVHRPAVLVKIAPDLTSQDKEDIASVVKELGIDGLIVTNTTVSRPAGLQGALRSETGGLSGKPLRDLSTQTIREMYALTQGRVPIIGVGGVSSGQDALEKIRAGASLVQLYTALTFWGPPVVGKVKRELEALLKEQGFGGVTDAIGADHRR

Structure (SMILES)	IC50 [2]	Cmax [3]	IC50 [4]	logD [5]	EC50 [6]	fraction unbound [7]	CL [8]	CL [9]	Activity [10]	solubility [11, 18]	also measured
C[C@H]1[C@H](OC(=O)CCC(=O)O)O[C@@H]2O[C@@]3(C)CC[C@H]4[C@H](C)CC[C@@H]1[C@@]24OO3 [ARTESUNATE]											ED50 [1]: 5.9 mg/kg
Cc1cc(NC2Cc3ccccc3C2)n2ncnc2n1	0.5 µM	500 nM	2.4 µM	2.5	0.4 µM	0.239	< 5 µL/min/mg	32 µL/min/mg	Non-toxic	188 µM (≈ 49.9 µg/mL)	
CCCc1c(C)nc2ncnn2c1Nc1ccc(C)cc1	> 100 µM				> 10 µM						IC50 [12]: > 100 µM; IC50 [13]: > 100 µM
Cc1cc(Nc2ccc(C(C)(C)C)c(F)c2)n2ncnc2n1	0.035 µM	250 nM		3.5	0.097 µM	0.036	32 µL/min/mg	68 µL/min/mg	Non-toxic		IC50 [12]: 0.11 µM; solubility ([11]; buffer): < 2.7 µM
Cc1cc(Nc2ccc(C(C)C)cc2)n2ncnc2n1	0.22 µM	800 nM	0.88 µM	3	0.78 µM	0.087	30 µL/min/mg	241 µL/min/mg	Non-toxic	47 µM (≈ 12.6 µg/mL)	IC50 [13]: > 100 µM
O=C1C(O)=C([C@H]2CC[C@H](c3ccc(Cl)cc3)CC2)C(=O)c2ccccc21 [ATOVAQUONE]					0.0015 µM						PPB [14]: 87%
Cc1cc(Nc2ccc3sccc3c2)n2ncnc2n1	0.09 µM	400 nM	0.6 µM	2.6	0.066 µM	0.102	64 µL/min/mg	162 µL/min/mg	Non-toxic	22 µM (≈ 6.19 µg/mL)	
Cc1cc(Nc2ccc3c(c2)CCCC3)n2ncnc2n1		2200 nM	0.19 µM	3.4	0.16 µM	0.045	72 µL/min/mg	361 µL/min/mg	Non-toxic	89 µM (≈ 24.9 µg/mL)	Time [15]: 1 h; IC50 [13]: > 100 µM
Cc1cc(Nc2ccc(NC(C)(C)C)cc2)n2ncnc2n1	> 50 µM				> 5 µM						IC50 [12]: > 100 µM
Cc1cc(NC2CCc3ccccc3C2)n2ncnc2n1 (stereo not given)	0.54 µM	7800 nM	2.3 µM	2.9	1.8 µM		< 5 µL/min/mg	35 µL/min/mg	Non-toxic		Time [15]: 6 h; solubility ([11]; buffer): > 358 µM
CCN(CC)CCCC(C)Nc1ccnc2cc(Cl)ccc12 (stereo not given) [CHLOROQUINE]											Activity [16]: 50%; ED50 [1]: 1.8 mg/kg; PPB [14]: 87%
Cc1cc(Nc2ccc(C(F)(F)F)cc2)n2ncnc2n1				2.5		0.131				21 µM (≈ 6.16 µg/mL)	microsomal CLint at 1 µM [17]: 8 µL/min/mg
OC(c1cc(C(F)(F)F)nc2c(C(F)(F)F)cccc12)C1CCCCN1 (stereo not given) [MEFLOQUINE]											ED50 [1]: 3.8 mg/kg
